The target of test [1] is T1, Opioid receptors; mu & delta (Homo sapiens) (UniProt P41143+P35372). The test can be described thus: Selectivity ratio as the ratio of IC50 ratio of delta receptor to that of mu receptor. Type of test: functional. The method in brief:
(§1)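 Each selectivity value is the delta IC50 ratio from mouse vas deferens (DADLE, 100 nM antagonist, 30 min) divided by the kappa (ethylketazocine) or mu (morphine) IC50 ratio from guinea pig ileum. A value of 1 was used wherever an IC50 ratio was below 1.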

Test [2] concerns the target Delta-type opioid receptor (Mus musculus) (UniProt P32300). Briefly: Antagonistic activity against opioid delta receptor in mouse vas deferens after 10 minutes. Preparation was washed (5x) with buffer after incubation with antagonist. Format: functional, tissue-based. The method in brief: (§2)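 Electrically stimulated mouse vas deferens with DADLE as the delta agonist. Antagonist at 100 nM was incubated for the stated time (10, 30 or 60 min). The preparation was then washed 5 times with buffer before agonist IC50 was measured. Result is the IC50 ratio, agonist IC50 with antagonist over control IC50.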

The target of test [3] is Mu-type opioid receptor (Cavia porcellus) (UniProt P97266). The test can be described thus: Antagonistic activity against Opioid receptor mu 1 in guinea pig ileum assay. Type of test: functional, tissue-based. The method in brief: (§3)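 Electrically stimulated guinea pig ileum. Antagonist present at 100 nM during a 30 min incubation. Agonists were morphine (mu) and ethylketazocine (kappa). Antagonism was expressed as IC50 ratio: agonist IC50 with antagonist divided by control IC50.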
Sequence of Mu-type opioid receptor (Cavia porcellus) (P97266 whole entry): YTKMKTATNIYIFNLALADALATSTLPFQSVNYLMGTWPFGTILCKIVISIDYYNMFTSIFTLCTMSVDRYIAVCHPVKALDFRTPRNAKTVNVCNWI

Test [4] addresses Delta-type opioid receptor (Mus musculus) (UniProt P32300). Briefly: Antagonistic activity against opioid delta receptor in mouse vas deferens after 30 min incubation. Preparation was washed (5x) with buffer after incubation with antagonist. Format: functional, tissue-based. The method in brief:
as §2

The target is the same in test [5]. Briefly: Antagonistic activity against opioid delta receptor in mouse vas deferens after 30 min. IC50 ratio determined without washing (prewash). Format: functional. The method in brief: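 Electrically stimulated mouse vas deferens with DADLE as the delta agonist. Antagonist at 100 nM was incubated for 30 min. Agonist IC50 was measured directly without washing. Result is the IC50 ratio versus control agonist IC50.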

For test [6], the target named is T2, Opioid receptors; delta & kappa (Homo sapiens) (UniProt P41145+P41143). Briefly: Selectivity ratio as the ratio of IC50 ratio of delta receptor to that of kappa receptor. Type of test: functional. The method in brief:
as §1

For test [7], the target named is Kappa-type opioid receptor (Cavia porcellus) (UniProt P41144). Briefly: Antagonistic activity against Opioid receptor kappa 1 in guinea pig ileum assay. Format: functional, tissue-based. The method in brief:
as §3

The target in test [8] is Delta-type opioid receptor (Homo sapiens) (UniProt P41143). Briefly: Selectivity ratio as ratio of ED50 value against delta-2 receptor to that delta-1 receptor after 1.5 administration. Format: functional, organism-based. The method in brief: (§4)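 Mice were pretreated icv with antagonist at 5 nmol. Antinociception from icv DPDPE (delta1) or DSLET (delta2) was measured 1.5 or 24 h later. ED50 ratio is pretreated ED50 over control ED50. Selectivity is the DSLET ED50 ratio divided by the DPDPE ED50 ratio.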
Sequence of Delta-type opioid receptor (Homo sapiens) (P41143 whole entry): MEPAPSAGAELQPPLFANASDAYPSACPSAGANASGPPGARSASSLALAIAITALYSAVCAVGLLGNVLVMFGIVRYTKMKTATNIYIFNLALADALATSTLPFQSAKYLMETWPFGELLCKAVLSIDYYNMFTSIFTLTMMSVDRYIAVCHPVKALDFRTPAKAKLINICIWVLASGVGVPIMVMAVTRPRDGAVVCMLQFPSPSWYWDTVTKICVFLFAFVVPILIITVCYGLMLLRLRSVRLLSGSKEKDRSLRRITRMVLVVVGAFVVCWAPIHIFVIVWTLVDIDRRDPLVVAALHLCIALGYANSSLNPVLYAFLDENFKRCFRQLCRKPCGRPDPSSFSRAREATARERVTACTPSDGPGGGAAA

For test [9], the target named is T2, Opioid receptors; delta & kappa (Homo sapiens). Briefly: Selectivity ratio as ratio of Ki value towards kappa receptor to that of delta-1 receptor. Format: protein assay.
In test [10] the target is Kappa-type opioid receptor (Cavia porcellus, UniProt P41144). Briefly: Tested for binding affinity against Opioid receptor kappa 1 using [3H]U-69593 as a radioligand in the guinea pig brain membranes. Format: cell membranes. The method in brief:
(§5)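 Radioligand competition in guinea pig brain membranes. Kappa sites were labelled with [3H]U69593 and mu sites with [3H]DAMGO. Delta1 sites used [3H]DPDPE and delta2 sites used [3H]DSLET, both in the presence of 100 nM unlabelled DAMGO. Results are reported as Ki.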

In test [11] the test system is Mus musculus. Briefly: Tested in vivo for antagonistic activity against antinociceptive effect of icv-administered DPDPE in mice at 24 hr. Format: functional. The method in brief: as §4
Test [12] addresses T1, Opioid receptors; mu & delta (Homo sapiens). The test can be described thus: Selectivity ratio as ratio of Ki value towards mu receptor to that of delta-1 receptor. Type of test: protein assay.
In test [13] the target is Delta-type opioid receptor (Mus musculus) (UniProt P32300). Briefly: Tested […] for antagonistic activity against opioid delta receptor in mice at incubation time of 60 minutes. Preparation was washed (5x) with buffer after incubation with antagonist. Format: functional.
Sequence of Delta-type opioid receptor (Mus musculus) (P32300 whole entry): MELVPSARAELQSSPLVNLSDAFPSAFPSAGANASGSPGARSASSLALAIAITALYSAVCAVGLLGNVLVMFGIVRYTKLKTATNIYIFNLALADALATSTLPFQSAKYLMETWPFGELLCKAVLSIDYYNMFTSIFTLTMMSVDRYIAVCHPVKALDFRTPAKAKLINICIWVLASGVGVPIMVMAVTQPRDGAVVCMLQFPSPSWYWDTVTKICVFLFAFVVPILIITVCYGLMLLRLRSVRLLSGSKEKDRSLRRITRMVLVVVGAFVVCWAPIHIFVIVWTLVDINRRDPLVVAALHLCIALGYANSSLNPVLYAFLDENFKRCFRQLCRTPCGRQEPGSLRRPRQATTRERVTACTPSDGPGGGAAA
The target in test [14] is Delta-type opioid receptor (Homo sapiens) (UniProt P41143). Briefly: Selectivity ratio as ratio of ED50 value against delta-2 receptor to that delta-1 receptor after hours of administration,. Type of test: functional, organism-based. The method in brief:
as §4

For test [15], the system named is Mus musculus. The test can be described thus: Tested in vivo for antagonistic activity against antinociceptive effect of icv-administered DPDPE in mice at 1.5 hr. Format: functional. The method in brief:
as §4

The subject of test [16] is Mus musculus. The test can be described thus: Tested in vivo for antagonistic activity against antinociceptive effect of icv-administered DSLET in mice at 1.5 hr. Type of test: functional. The method in brief:
as §4

Test [17] addresses Mu-type opioid receptor (Cavia porcellus, UniProt P97266). The test can be described thus: Tested for binding affinity against mu opioid receptor using [3H]DAMGO as a radioligand in the guinea pig brain membranes. Type of test: cell membranes. The method in brief: as §5
The subject of test [18] is Mus musculus. The test can be described thus: Tested in vivo for antagonistic activity against antinociceptive effect of icv-administered DSLET in mice at 24 hr. Format: functional. The method in brief:
as §4

Molecules are shown by their SMILES.

T1 sequence (P35372 whole entry, looked up): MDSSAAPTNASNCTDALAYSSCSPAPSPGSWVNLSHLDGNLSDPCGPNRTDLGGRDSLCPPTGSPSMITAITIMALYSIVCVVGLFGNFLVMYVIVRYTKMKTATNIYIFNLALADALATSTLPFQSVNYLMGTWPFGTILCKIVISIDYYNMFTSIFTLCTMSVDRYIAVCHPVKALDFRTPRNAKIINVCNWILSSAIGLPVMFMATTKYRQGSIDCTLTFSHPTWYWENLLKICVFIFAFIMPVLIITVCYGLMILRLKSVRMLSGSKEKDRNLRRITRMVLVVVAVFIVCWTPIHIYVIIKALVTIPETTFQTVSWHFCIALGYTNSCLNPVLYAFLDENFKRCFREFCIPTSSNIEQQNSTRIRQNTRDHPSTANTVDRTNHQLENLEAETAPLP
T1 sequence (P41143 whole entry, looked up): as the sequence (P41143 whole entry) above
Sequence of Kappa-type opioid receptor (Cavia porcellus) (P41144 whole entry): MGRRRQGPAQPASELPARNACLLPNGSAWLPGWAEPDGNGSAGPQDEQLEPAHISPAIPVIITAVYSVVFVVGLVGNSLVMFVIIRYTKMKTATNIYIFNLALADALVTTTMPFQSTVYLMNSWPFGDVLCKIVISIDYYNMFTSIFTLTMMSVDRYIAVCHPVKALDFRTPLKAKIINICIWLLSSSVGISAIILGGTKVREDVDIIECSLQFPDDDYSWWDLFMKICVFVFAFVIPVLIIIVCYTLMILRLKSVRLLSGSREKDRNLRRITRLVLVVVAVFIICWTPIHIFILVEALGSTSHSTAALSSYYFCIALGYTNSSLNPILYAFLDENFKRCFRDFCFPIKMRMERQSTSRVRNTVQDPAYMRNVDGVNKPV
Sequence of Kappa-type opioid receptor (P41144 whole entry): as above
Sequence of Mu-type opioid receptor (P97266 whole entry): as the sequence (P97266 whole entry) above
T2 sequence (P41143 whole entry, looked up): as the sequence (P41143 whole entry) above
T2 sequence (P41145 whole entry, looked up): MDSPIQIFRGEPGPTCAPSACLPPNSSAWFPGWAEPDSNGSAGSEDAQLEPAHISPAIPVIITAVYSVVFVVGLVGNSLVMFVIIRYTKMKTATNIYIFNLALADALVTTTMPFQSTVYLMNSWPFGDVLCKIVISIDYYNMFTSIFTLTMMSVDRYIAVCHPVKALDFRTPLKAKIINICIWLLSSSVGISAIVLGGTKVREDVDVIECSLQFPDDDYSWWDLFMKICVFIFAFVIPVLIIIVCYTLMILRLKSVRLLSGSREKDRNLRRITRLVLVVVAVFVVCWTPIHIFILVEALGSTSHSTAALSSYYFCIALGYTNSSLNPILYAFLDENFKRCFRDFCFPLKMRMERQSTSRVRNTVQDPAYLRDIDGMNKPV

Take `CC(=O)Nc1cccc(Cn2c3c(c4ccccc42)C[C@@]2(O)C4Cc5ccc(O)c6c5C2(CCN4CC2CC2)[C@H]3O6)c1` (some centres not stated): the Selectivity in test [1] and in test [6] was 31 each time. Besides, the IC50 ratio was found to be 16 in test [2]; 5.3 in test [3]; 18 in test [4]; 33 in test [5]; 0.9 in test [7].
The Ki is the equilibrium dissociation constant of an inhibitor or competing ligand from its target. As to `Oc1ccc2c3c1O[C@H]1c4c(c5ccccc5n4Cc4ccccc4N=C=S)C[C@@]4(O)C(C2)N(CC2CC2)CCC314` (some centres not stated), the Selectivity was found to be 1.3 in [8]; 57 in test [1]; 308 in test [9]; 76 in [12]; 0.5 in [14]; 45 in test [6]. For the same molecule, the IC50 ratio is 23 in test [2]; 0.6 in test [3]; 216 in test [13]; 39 in [4]; 57 in test [5]; 1.3 in [7]. In addition, the Ki in [10] was determined as 615 nM; in test [17], 151 nM. In addition, the ED50 ratio in test [11] is reported as 19.4; in test [15] it was 1.1; in [16] it was 1.4; in test [18], 8.8.
Take `Oc1ccc2c3c1O[C@H]1c4c(c5ccccc5n4Cc4cccc(N=C=S)c4)C[C@@]4(O)C(C2)N(CC2CC2)CCC314` (some centres not stated): the Selectivity in test [8] is 1.7; in test [9], 5; in [12] it was 16; in test [14], 1.2. Moreover, the Ki was 104 nM in test [10] and 66.2 nM in test [17]. Further, the ED50 ratio in test [11] was determined as 3.5; in test [15] it was 1.1; in test [16], 1.9; in test [18], 4.1. The IC50 ratio in test [3] turned out to be 0.8; in [7], 1.2.
`O=C(CBr)Nc1ccc(Cn2c3c(c4ccccc42)C[C@@]2(O)C4Cc5ccc(O)c6c5C2(CCN4CC2CC2)[C@H]3O6)cc1` (some centres not stated): the Selectivity in [1] and in test [6] was 30 throughout. Besides, the IC50 ratio in [2] was found to be 3.6; in [3], 0.7; in [13], 1.4; in [4], 12; in test [5] it was 30; in test [7], 0.9.
In the case of `O=C(CI)Nc1ccccc1Cn1c2c(c3ccccc31)C[C@@]1(O)C3Cc4ccc(O)c5c4C1(CCN3CC1CC1)[C@H]2O5` (some centres not stated), the Selectivity in test [1] and in test [6] was 51 throughout. Also, the IC50 ratio in [2] is 51.2; in test [3], 0.7; in test [4] it was 25.5; in test [5] it was 50.7; in test [7] it was 0.5.
As to `Oc1ccc2c3c1O[C@H]1c4c(c5ccccc5n4Cc4ccccc4)C[C@@]4(O)C(C2)N(CC2CC2)CCC314` (some centres not stated), the Selectivity in [8] was determined as 3.2; in test [1], 131; in [14], 7.4; in test [6], 208. In addition, the ED50 ratio in test [11] is 1.5; in [15], 1; in test [16], 3.2; in test [18] it was 11.1. The IC50 ratio in [3] amounted to 1.6; in test [5], 208; in [7], 0.4.
As to `CC(=O)Nc1ccc(Cn2c3c(c4ccccc42)C[C@@]2(O)C4Cc5ccc(O)c6c5C2(CCN4CC2CC2)[C@H]3O6)cc1` (some centres not stated), the Selectivity in [1] and in [6] was 31 in each case. Besides, the IC50 ratio is 1.6 in [2]; 0.9 in [3]; 7.1 in test [13]; 3.1 in test [4]; 31 in test [5]; 0.2 in test [7].
Turning to `Oc1ccc2c3c1O[C@H]1c4c(c5ccccc5n4Cc4ccc(N=C=S)cc4)C[C@@]4(O)C(C2)N(CC2CC2)CCC314` (some centres not stated), the Selectivity in test [8] came to 3.5; in test [1], 25; in test [9], 46; in test [12], 55; in test [14], 1.7; in [6] it was 18. In addition, the IC50 ratio in test [2] was determined as 6.7; in test [3], 1.3; in [4], 20; in test [5], 18; in test [7] it was 0.6. The Ki in test [10] was found to be 245 nM; in test [17], 289 nM. Further, the ED50 ratio in test [11] is on record as 2.5; in [15] it was 1.1; in test [16], 3.8; in test [18] it was 4.2.
With `O=C(CBr)Nc1ccccc1Cn1c2c(c3ccccc31)C[C@@]1(O)C3Cc4ccc(O)c5c4C1(CCN3CC1CC1)[C@H]2O5` (some centres not stated), the Selectivity in test [1] came out at 21; in test [6], 33. In addition, the IC50 ratio in test [3] was 1.7; in [4], 13; in [5], 35; in [7], 1.1.
For the molecule `O=C(CBr)Nc1cccc(Cn2c3c(c4ccccc42)C[C@@]2(O)C4Cc5ccc(O)c6c5C2(CCN4CC2CC2)[C@H]3O6)c1` (some centres not stated), the Selectivity in [8] came out at 2.4; in test [1], 135; in [9], 463; in [12], 805; in test [14], 2.5; in test [6], 511. Further, the IC50 ratio worked out at 44 in test [2]; 3.8 in [3]; 51 in [4]; 511 in test [5]; 0.9 in [7]. Also, the inhibition constant (Ki) was 8.8 nM in test [10] and 15.3 nM in test [17]. Further, the ED50 ratio in [11] was 2.8; in test [15] it was 1; in test [16], 2.4; in [18], 6.9.
For `CC(=O)Nc1ccccc1Cn1c2c(c3ccccc31)C[C@@]1(O)C3Cc4ccc(O)c5c4C1(CCN3CC1CC1)[C@H]2O5` (some centres not stated), the figures for the Selectivity in [1] and in [6] were 29 and 42, respectively. For the same molecule, the IC50 ratio was 1.9 in test [3], 10 in test [4], 54 in [5] and 1.3 in test [7].

(Values after ChEMBL document CHEMBL1128299, “Electrophilic N-benzylnaltrindoles as delta opioid receptor-selective antagonists” (J Med Chem, 1995).)
